Published values gathered from unrelated publications.
Lines come from different studies, so protocols differ.
Target: Alpha-2A adrenergic receptor (ADRA2A, Homo sapiens, UniProt P08913)
Residues used in one study (P08913 1-465): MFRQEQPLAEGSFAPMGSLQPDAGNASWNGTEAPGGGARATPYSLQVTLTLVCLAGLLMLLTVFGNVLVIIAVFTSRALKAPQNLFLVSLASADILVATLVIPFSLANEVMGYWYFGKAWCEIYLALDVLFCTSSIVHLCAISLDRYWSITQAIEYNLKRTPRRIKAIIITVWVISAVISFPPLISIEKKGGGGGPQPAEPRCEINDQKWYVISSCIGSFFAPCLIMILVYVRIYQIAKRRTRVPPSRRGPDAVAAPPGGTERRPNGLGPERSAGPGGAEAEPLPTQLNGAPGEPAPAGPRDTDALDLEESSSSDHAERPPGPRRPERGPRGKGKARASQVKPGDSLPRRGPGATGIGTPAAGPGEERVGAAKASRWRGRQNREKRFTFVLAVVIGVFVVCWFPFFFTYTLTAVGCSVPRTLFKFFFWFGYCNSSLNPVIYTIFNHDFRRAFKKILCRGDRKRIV

COCc1c(-c2cc3cc(C)cc(OC)c3s2)c2c(N)ncnn2c1CN1CCNC(=O)C1  inhibition (ligand displacement; radioligand; 10 µM): 26%
Clc1ccc2c(C3CCN(CCc4c[nH]c5ccccc45)CC3)c[nH]c2c1  inhibition (ligand displacement; radioligand; 10 µM): 82%
Nc1ncc(-c2nc(N3CCOCC3)nc(N3CCOCC3)n2)c(C(F)F)n1  remaining signal (cell-free assay; radioligand; 10 µM): 114%
CC(C)N1CCC[C@H]1CNC(=O)c1cn(C2CCCC2)c(=O)c2c1c1ccccc1n2C  inhibition (ligand displacement; radioligand; 10 µM): 37%
O=C(Nc1cccnn1)N1CCN([C@@H]2CCOc3cc(C(F)(F)F)ccc32)CC1  inhibition (ligand displacement; 20 µM): 7%
N#CC1(c2ccccn2)CCN(Cc2cc(C(=O)O)c(=O)n3ccccc23)CC1  inhibition (cell-free assay; 10 µM): -25.7%
CC(C)Cn1cnc2c(N)nc3ccccc3c21  inhibition (ligand displacement; radioligand; 10 µM): 58%
COc1ccc(S(=O)(=O)N2CCCCC2)cc1C  inhibition (ligand displacement; radioligand; 10 µM): < 30%
Cc1c(N2CCNCC2)nc2ccc(Br)cc2c1C(=O)NC[C@H](CCC(=O)O)c1ccccc1Cl  inhibition (ligand displacement; 10 µM): 65%
